Laboratory results from ChEMBL document CHEMBL1148398, “Design, synthesis, and biological evaluation of thio-containing compounds with serum HDL-cholesterol-elevating properties” (2004).

Columns and labels:
Rattus norvegicus [1] = experiment: Effect of compound on alkaline phosphatase (ALKP) levels in 4th group of normal chow-fed male rats after a dose of 10 mg/kg/day; type: functional, organism-based
Method in brief: (§1)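 Male Sprague–Dawley CD rats (60–80 g) on standard chow under a reversed 12 h light/dark cycle. Compound was suspended in 1.3% Tween 80/0.25% CMC and given as a single daily oral gavage dose for 4 days. Rats were fasted overnight and killed 24 h after the last dose. Serum ALT, AST, ALKP and LDH were read on a clinical analyzer. Weight gain was start versus end weight. Mean ± SEM, n = 6.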

Mesocricetus auratus [2] = experiment: Effect of compound on gain in body weight in 2nd group of cholesterol-fed male hamsters at 10 mg/kg/day after 14 days of treatment
Cricetinae gen. sp. [3] = experiment: Effect of compound on aspartate aminotransferase (AST) levels in 3rd group of cholesterol-fed male hamsters at 30 mg/kg/day after 14 days of treatment; conditions: Mesocricetus auratus
Rattus norvegicus [4] = experiment: Effect of compound on very low-density lipoprotein cholesterol levels in 2nd group of normal chow-fed male rats after a dose of 2 mg/kg/day; type: functional, organism-based
Method in brief: (§2)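 Male Sprague–Dawley CD rats (60–80 g) on Purina 5001 chow with a reverse 12 h light/dark cycle. Dosed once daily by oral gavage for 4 days, suspended in 1.3% Tween 80 / 0.25% CMC. Fasted overnight and bled 24 h after the last dose. Serum TC and glycerol-blanked TG measured enzymatically; VLDL-C by FPLC fractionation with cholesterol assay. n=6, mean ± SEM.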

Cricetinae gen. sp. [5] = experiment: Effect of compound on aspartate aminotransferase (AST) levels in 2nd group of cholesterol-fed male hamsters at 10 mg/kg/day after 14 days of treatment; conditions: Mesocricetus auratus
Cricetinae gen. sp. [6] = experiment: Effect of compound on alanine aminotransferase (ALT) levels in 4th group of cholesterol-fed male hamsters at 100 mg/kg/day after 14 days of treatment; conditions: Mesocricetus auratus
Mesocricetus auratus [7] = experiment: Effect of compound on liver weight in 3rd group of cholesterol-fed male hamsters at 30 mg/kg/day after 14 days of treatment
Rattus norvegicus [8] = experiment: Effect of compound on alkaline phosphatase (ALKP) levels in 1st group of normal chow-fed male rats after a dose of 1 mg/kg/day; type: functional, organism-based; method in brief: as §1
Cricetinae gen. sp. [9] = experiment: Effect of compound on high-density lipoprotein cholesterol levels in 2nd group of cholesterol-fed male hamsters at 10 mg/kg/day after 14 days of treatment; type: functional, organism-based
Rattus norvegicus [10] = experiment: Effect of compound on gain in body weight in 6th group of normal chow-fed male rats after a dose of 50 mg/kg/day; type: functional; method in brief: as §1
Rattus norvegicus [11] = experiment: Effect of compound on total plasma cholesterol levels in 3rd group of normal chow-fed male rats after a dose of 5 mg/kg/day; type: functional, organism-based
Method in brief: (§3)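 Male Sprague–Dawley CD rats, 60–80 g, on standard chow with reverse 12 h light/dark cycle. One oral gavage dose daily for 4 days, suspended in 1.3% Tween 80 and 0.25% CMC. Fasted overnight; sacrificed 24 h after the last dose. Serum TC on clinical analyzer, lipoproteins by FPLC with cholesterol per fraction, T4 on analyzer. Mean ± SEM, six rats per group.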

Rattus norvegicus [12] = experiment: Effect of compound on relative liver weight in 6th group of normal chow-fed male rats after a dose of 50 mg/kg/day; type: functional
Method in brief: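 Chow-fed male Sprague–Dawley CD rats, 60–80 g, dosed by oral gavage once daily for 4 days in 1.3% Tween 80/0.25% CMC. Fasted overnight and sacrificed 24 h after the last dose. Liver weight expressed as % of body weight at termination. Six per group, mean ± SEM.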

Rattus norvegicus [13] = experiment: Effect of compound on aspartate aminotransferase (AST) levels in 3rd group of normal chow-fed male rats after a dose of 5 mg/kg/day; type: functional, organism-based; method in brief: as §1
Rattus norvegicus [14] = experiment: Effect of compound on total plasma cholesterol levels in 5th group of normal chow-fed male rats after a dose of 20 mg/kg/day; type: functional, organism-based; method in brief: as §2
Cricetinae gen. sp. [15] = experiment: Effect of compound on total plasma cholesterol levels in 3rd group of cholesterol-fed male hamsters at 30 mg/kg/day after 14 days of treatment; conditions: Mesocricetus auratus
Rattus norvegicus [16] = experiment: Effect of compound on gain in body weight in 4th group of normal chow-fed male rats after a dose of 10 mg/kg/day; type: functional; method in brief: as §1
Rattus norvegicus [17] = experiment: Effect of compound on very low-density lipoprotein cholesterol levels in 1st group of normal chow-fed male rats after a dose of 1 mg/kg/day; type: functional, organism-based; method in brief: as §2
Mesocricetus auratus [18] = experiment: Effect of compound on liver weight in 4th group of cholesterol-fed male hamsters at 100 mg/kg/day after 14 days of treatment
Rattus norvegicus [19] = experiment: Effect of compound on thyroxine levels in 1st group of normal chow-fed male rats after a dose of 1 mg/kg/day; type: functional, organism-based; method in brief: as §3
Cricetinae gen. sp. [20] = experiment: Effect of compound on alkaline phosphatase (ALKP) levels in 4th group of cholesterol-fed male hamsters at 100 mg/kg/day after 14 days of treatment; conditions: Mesocricetus auratus
Cricetinae gen. sp. [21] = experiment: Effect of compound on triglycerides level in 4th group of cholesterol-fed male hamsters at 100 mg/kg/day after 14 days of treatment; conditions: Mesocricetus auratus
Cricetinae gen. sp. [22] = experiment: Effect of compound on total plasma cholesterol levels in 4th group of cholesterol-fed male hamsters at 100 mg/kg/day after 14 days of treatment; conditions: Mesocricetus auratus
Rattus norvegicus [23] = experiment: Effect of compound on thyroxine levels in 4th group of normal chow-fed male rats after a dose of 10 mg/kg/day; type: functional, organism-based; method in brief: as §3
Rattus norvegicus [24] = experiment: Effect of compound on liver weight in 1st group of normal chow-fed male rats after a dose of 1 mg/kg/day; type: functional
Method in brief: (§4)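 Male Sprague–Dawley CD rats, 60–80 g, on chow with a reverse 12 h light/dark cycle. Given one oral gavage dose daily for 4 days, suspended in 1.3% Tween 80/0.25% CMC. Fasted overnight and sacrificed 24 h after the last dose for blood and liver. Serum liver enzymes read on a clinical analyzer. Six per group, mean ± SEM.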

Rattus norvegicus [25] = experiment: Effect of compound on thyroxine levels in 5th group of normal chow-fed male rats after a dose of 20 mg/kg/day; type: functional, organism-based; method in brief: as §3
Rattus norvegicus [26] = experiment: Effect of compound on gain in body weight in 3rd group of normal chow-fed male rats after a dose of 5 mg/kg/day; type: functional; method in brief: as §1
Rattus norvegicus [27] = experiment: Effect of compound on liver weight in 2nd group of normal chow-fed male rats after a dose of 2 mg/kg/day; type: functional; method in brief: as §4
Cricetinae gen. sp. [28] = experiment: Effect of compound on liver weight in 2nd group of cholesterol-fed male hamsters at 10 mg/kg/day after 14 days of treatment; type: functional
Method in brief: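 Male Syrian Golden hamsters, 90–100 g, fed chow plus 0.25% cholesterol for 2 weeks before and throughout dosing. Compound suspended in 2% Tween 80 in saline, given by oral gavage for 14 days; vehicle controls. Fasted 4 h, last dose 2 h before sacrifice, then weighed and blood and liver collected. Liver enzymes read on a clinical analyzer. Six per group, mean ± SEM.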

Q: For CCN1CC(=O)N(c2cc(Cl)ccc2C)C1=S, which Level (Rattus norvegicus [1]) is on record?
A: 327 U l-1

Q: And the Body weight (Mesocricetus auratus [2])?
A: 9.5 g

Q: And the Level (Cricetinae gen. sp. [3])?
A: 204 U l-1

Q: And the Serum level (Rattus norvegicus [4])?
A: 2.8 mg/dL

Q: What about the Level (Cricetinae gen. sp. [5]) of the same compound?
A: 345 U l-1

Q: And the Level (Cricetinae gen. sp. [6])?
A: 639 U l-1

Q: And the Liver weight (Mesocricetus auratus [7])?
A: 8.5 g

Q: What about the Level (Rattus norvegicus [8]) of the same compound?
A: 312 U l-1

Q: And the Serum level (Cricetinae gen. sp. [9])?
A: 133 mg/dL

Q: And the Body weight (Rattus norvegicus [10])?
A: 27.5 g

Q: What about the Serum level (Rattus norvegicus [11]) of the same compound?
A: 62 mg/dL

Q: And the Relative liver weight (Rattus norvegicus [12])?
A: 4%

Q: And the Level (Rattus norvegicus [13])?
A: 216 U l-1

Q: What about the Serum level (Rattus norvegicus [14]) of the same compound?
A: 84 mg/dL

Q: What about the Serum level (Cricetinae gen. sp. [15]) of the same compound?
A: 372 mg/dL

Q: What about the Body weight (Rattus norvegicus [16]) of the same compound?
A: 33.2 g

Q: What about the Serum level (Rattus norvegicus [17]) of the same compound?
A: 4.3 mg/dL

Q: What about the Liver weight (Mesocricetus auratus [18]) of the same compound?
A: 8.95 g

Q: What about the Serum level (Rattus norvegicus [19]) of the same compound?
A: 3.65 µg/dL

Q: And the Level (Cricetinae gen. sp. [20])?
A: 136 U l-1

Q: What about the Serum level (Cricetinae gen. sp. [21]) of the same compound?
A: 342 mg/dL

Q: And the Serum level (Cricetinae gen. sp. [22])?
A: 373 mg/dL

Q: What about the Serum level (Rattus norvegicus [23]) of the same compound?
A: 3.98 µg/dL

Q: What about the Liver weight (Rattus norvegicus [24]) of the same compound?
A: 8.4 g

Q: And the Serum level (Rattus norvegicus [25])?
A: 4.05 µg/dL

Q: What about the Body weight (Rattus norvegicus [26]) of the same compound?
A: 30.7 g

Q: What about the Liver weight (Rattus norvegicus [27]) of the same compound?
A: 7.3 g

Q: What about the Liver weight (Cricetinae gen. sp. [28]) of the same compound?
A: 9.08 g
